pIC50: −log10 of the molar value. The source made the active and inactive calls. No cut-off for these calls is given here.
What was measured:
Format in all cases: functional, cell-based
HepG2 [1] = assay: Induction of autophagy in human HepG2 cells assessed as increase in LC3B2/1 ratio up to 20 uM measured after 24 hrs by Western blot analysis
Summary of the method: (§1)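 HepG2 cells exposed 24 h to test agent at final 1, 5, 10 or 20 μM. Lysis in RIPA buffer with protease inhibitor cocktail. Proteins resolved on 12% SDS-PAGE, blotted to nitrocellulose, and probed with antibodies to LC3B, P62, ATG5, ATG7, ATG4a and ATG4b. GAPDH served as loading control. Autophagosome formation was read as the LC3B II/I ratio.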

HepG2 [2] = assay: Induction of autophagy in human HepG2 cells assessed as decrease in P62 protein level measured after 24 hrs by Western blot analysis; summary of the method: as §1
HepG2 [3] = assay: Induction of autophagy in human HepG2 cells assessed as decrease in ATG4a protein level up to 20 uM measured after 24 hrs by Western blot analysis; summary of the method: as §1
HepG2 [4] = assay: Induction of autophagy in human HepG2 cells assessed as increase in ATG7 protein level up to 20 uM measured after 24 hrs by Western blot analysis; summary of the method: as §1
HepG2 [5] = assay: Induction of autophagy in human HepG2 cells assessed as increase in ATG5 protein level up to 20 uM measured after 24 hrs by Western blot analysis; summary of the method: as §1
HepG2 [6] = assay: Induction of autophagy in human HepG2 cells assessed as increase in ATG4b protein level up to 20 uM measured after 24 hrs by Western blot analysis; summary of the method: as §1
A549 = assay: Cytotoxicity against human A549 cells by MTT assay
HepG2 [7] = assay: Cytotoxicity against human HepG2 cells by MTT assay
HCT-116 = assay: Cytotoxicity against human HCT116 cells by MTT assay
NCI-H460 = assay: Cytotoxicity against human H460 cells by MTT assay

## CC[C@H]1O[C@@](C)(O)C[n+]2c(C)cc3c(c21)C(=O)c1cc(=O)c2c(c(O)c1-3)O[C@@H]1O[C@H](C)[C@@H](OC)[C@@H](O)[C@]21O
HepG2 [1]
  Activity: Active
HepG2 [2]
  Activity: Dose-dependent effect
HepG2 [3]
  Activity: Active
HepG2 [4]
  Activity: Active
HepG2 [5]
  Activity: Active
HepG2 [6]
  Activity: Active
A549
  pIC50: 3.28 to 3.72
HepG2 [7]
  pIC50: 3.28 to 3.72
HCT-116
  pIC50: 3.28 to 3.72
NCI-H460
  pIC50: 3.28 to 3.72

## CCCC(=O)C1=C2C=C(C)Oc3c4c(c(=O)cc(c32)C1=O)[C@]1(O)[C@H](O4)O[C@H](C)[C@@H](OC)[C@H]1O
HepG2 [1]
  Activity: Active
HepG2 [2]
  Activity: Dose-dependent effect
HepG2 [3]
  Activity: Active
HepG2 [4]
  Activity: Active
HepG2 [5]
  Activity: Active
HepG2 [6]
  Activity: Active

## CC[C@@H](O)c1nc(C)cc2c1C(=O)c1cc(=O)c3c(c(O)c1-2)O[C@@H]1O[C@H](C)[C@@H](OC)[C@@H](O)[C@]31O
HepG2 [1]
  Activity: Active
HepG2 [2]
  Activity: Dose-dependent effect
HepG2 [3]
  Activity: Active
HepG2 [4]
  Activity: Active
HepG2 [5]
  Activity: Active
HepG2 [6]
  Activity: Active
A549
  pIC50: 2.74 to 3.11
HepG2 [7]
  pIC50: 2.74 to 3.11
HCT-116
  pIC50: 2.74 to 3.11
NCI-H460
  pIC50: 2.74 to 3.11

## CC[C@@H](O)C(=O)C1=C2C=C(C)Oc3c4c(c(=O)cc(c32)C1=O)[C@]1(O)[C@H](O4)O[C@H](C)[C@@H](OC)[C@H]1O
HepG2 [1]
  Activity: Active
HepG2 [2]
  Activity: Dose-dependent effect
HepG2 [3]
  Activity: Active
HepG2 [4]
  Activity: Active
HepG2 [5]
  Activity: Active
HepG2 [6]
  Activity: Active

## CC[C@H]1OC(=O)C[n+]2c(C)cc3c(c21)C(=O)c1cc(=O)c2c(c(O)c1-3)O[C@@H]1O[C@H](C)[C@@H](OC)[C@@H](O)[C@]21O
HepG2 [1]
  Activity: Active
HepG2 [2]
  Activity: Dose-dependent effect
HepG2 [3]
  Activity: Active
HepG2 [4]
  Activity: Active
HepG2 [5]
  Activity: Active
HepG2 [6]
  Activity: Active
